Results taken from ChEMBL document CHEMBL1138647, “Carbonic anhydrase inhibitors. Design of anticonvulsant sulfonamides incorporating indane moieties” (Bioorg Med Chem Lett, 2004).

Each compound was assayed on Mus musculus (assay: Percent of mice (n=8) protected against seizures induced by a maximal electroshock (50mA,0.2s) after 30 mg/kg compound was injected intraperitoneally). Conditions: route intraperitoneal.
Type: functional
In short: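 Mice, n = 8 per group, received 30mg/kg ip 3h before a maximal electroshock (50mA, 0.2s). The read-out was the percentage of animals protected against the induced seizures.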

SMILES | Protected mice [%]
CC(=O)NC1Cc2ccc(S(=O)(=O)O)cc2C1.O (centres undefined) | 0
NC1Cc2ccc(S(=O)(=O)O)cc2C1 (centres undefined) | 0
NS(=O)(=O)c1ccc2c(c1)CC(NC(=O)c1c(F)c(F)c(F)c(F)c1F)C2 (centres undefined) | 38
CC(=O)NC1Cc2ccc(S(N)(=O)=O)cc2C1 (centres undefined) | 38
COc1ccc(Cl)cc1C(=O)NC1Cc2ccc(S(N)(=O)=O)cc2C1.O (centres undefined) | 38
CC(=O)/N=c1/sc(S(N)(=O)=O)nn1C [METHAZOLAMIDE] | 100
NS(=O)(=O)c1ccc2c(c1)CC(NC(=O)c1c(F)c(F)cc(F)c1F)C2 (centres undefined) | 13
Cl.NC1Cc2ccc(S(N)(=O)=O)cc2C1 (centres undefined) | 0
NS(=O)(=O)c1ccc2c(c1)CC(NC(=O)c1ccc(Cl)cc1)C2 (centres undefined) | 31
